SR-BI DiI inh – inhibitors of SR-BI mediated HDL lipid uptake, primary screen, ldlA[mSR-BI] cells, fluorescence, single point | 320,000 tested, 0.96% active | Scavenger receptor class B member 1 (Mus musculus), Q61009 | ldlA[mSR-BI] CHO cells, DiI-HDL uptake fluorescence, 3 h | AID 488896, 2010 | inhibition, % at 12.5 µM;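 active means mean replicate inhibition of at least 70% and a set share of replicates each scoring 70 or more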;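 further: 0% = median of neutral control wells and 100% = median of positive control wells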
Target sequence (Q61009 whole entry, looked up): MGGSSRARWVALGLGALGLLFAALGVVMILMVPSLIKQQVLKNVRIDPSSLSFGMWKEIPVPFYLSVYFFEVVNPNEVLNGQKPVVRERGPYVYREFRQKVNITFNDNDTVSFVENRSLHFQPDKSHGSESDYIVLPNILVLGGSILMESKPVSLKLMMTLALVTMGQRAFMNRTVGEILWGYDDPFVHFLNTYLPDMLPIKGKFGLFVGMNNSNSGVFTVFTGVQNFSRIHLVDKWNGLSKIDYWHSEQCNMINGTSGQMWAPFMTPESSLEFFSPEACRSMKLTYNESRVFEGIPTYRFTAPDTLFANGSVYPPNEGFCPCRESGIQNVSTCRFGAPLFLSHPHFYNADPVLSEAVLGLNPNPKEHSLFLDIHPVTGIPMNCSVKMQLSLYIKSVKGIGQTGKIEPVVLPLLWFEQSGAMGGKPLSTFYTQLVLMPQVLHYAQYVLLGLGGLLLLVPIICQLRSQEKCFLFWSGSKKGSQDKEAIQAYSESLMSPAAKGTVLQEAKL
ATG4B inhibitor – ATG4B protease inhibitors, primary screen, biochemical, fluorescence, uHTS | ATG4B cleavage of LC3-PLA2, NBD-HPC fluorescence, 1 h | Cysteine protease ATG4B (Homo sapiens), Q9Y4P1 | 340,000 tested, 0.51% active | AID 504462, 2011 | inhibition, % at 8.33 µM; in the data active means inhibition above about 40%
CAL PDZ FP-1 – untagged CAL PDZ binding inhibitors, primary screen, biochemical, fluorescence polarization, HTS; AID 602252, 2012; Golgi-associated PDZ and coiled-coil motif-containing protein (Homo sapiens), Q9HD26; purified CAL PDZ, TMR-peptide fluorescence polarization, 1 h; 300,000 tested, 0.92% active; inhibition, % at 24.9 µM;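 active means mean inhibition of at least 30% with at least half of replicates also reaching 30%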;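 further: 0% = DMSO neutral control and 100% = excess unlabeled competitor peptide PRC23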
CAL PDZ FP-2 – CAL PDZ peptide-binding inhibitors, primary screen, biochemical, fluorescence polarization, Cer-tagged CAL PDZ, HTS | purified CAL PDZ, TMR-peptide fluorescence polarization, 1 h | Golgi-associated PDZ and coiled-coil motif-containing protein (Homo sapiens), Q9HD26 | AID 504414, 2011 | 330,000 tested, 0.02% active | inhibition, % at 20 µM;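 active means highest replicate inhibition of at least 40%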;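 further: plate controls were DMSO neutral control wells for no effect and unlabeled competitor peptide control wells for full effect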
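Control set: unlabelled peptide and DMSO controls / Material: purified CerCALP PDZ construct / Timing: 1 h incubation at room temperature before polarization reading / Doses: 20 µM, one dose / Detection: fluorescence polarization (mP)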
SR-BI DiI-HDL act – activators of SR-BI mediated DiI-HDL uptake, primary screen, ldlA[mSR-BI] CHO cells, DiI fluorescence | activation, % at 12.5 µM | 320,000 tested, 0.096% active | 3 h; 100 = double the neutral-control signal;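 active means mean replicate activation of at least 60% and every replicate at or above 60%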;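 further: 0% = median plate neutral-control signal and 100% = twice that signal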
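System: CHO ldlA[mSR-BI] cells / Medium: HEPES-buffered (25 mM, pH 7.4) F12 plus 0.5% BSA / Probe or stimulus: labelled HDL, 10 µg/mL / Doses: single compound concentration, delivered by pin transfer / Schedule: 3 h, 37 °C / Measured by: DiI fluorescence, bottom read / Measure: cell-associated DiI fluorescence as measure of HDL uptake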
ATG4B conf – ATG4B protease inhibitors, retest, confirmation, biochemical, fluorescence, single concentration; shares compounds with ATG4B inhibitor; ATG4B protease fluorescent substrate cleavage assay; inhibition, % at 8.33 µM; 320 tested, 92% active; AID 504757, 2011; in the data active means inhibition above about 39%
PLA2 ctr – PLA2 enzyme inhibition, counter-screen for ATG4B inhibitor project, biochemical, single concentration, uHTS hits | shares compounds with ATG4B inhibitor | 1,600 tested, 66% active | inhibition, % at 8.33 µM | purified PLA2, NBD-C6-HPC fluorescence, 45 min; in the data active means inhibition above about 50%
Target sequence (P04054 whole entry, looked up): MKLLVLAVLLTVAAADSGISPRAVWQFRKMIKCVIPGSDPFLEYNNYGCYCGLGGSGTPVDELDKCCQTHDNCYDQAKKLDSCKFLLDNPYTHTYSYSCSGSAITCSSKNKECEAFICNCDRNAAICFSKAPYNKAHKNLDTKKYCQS
An asterisk follows results filed as active. The list is not random: actives were taken first. Their share in the collection is about 2.3%.

Results for Cc1ccc2nc(N/N=C/c3ccccc3F)nc(-c3ccccc3)c2c1 ?
SR-BI DiI inh: 54; ATG4B inhibitor: 46*; CAL PDZ FP-1: 1; CAL PDZ FP-2: -1; SR-BI DiI-HDL act: -54; ATG4B conf: 75*; PLA2 ctr: 40

How did CCCc1c(O)nc(SCCN(CCC)CCC)[nH]c1=O do in these assays?
SR-BI DiI inh: -21; ATG4B inhibitor: 5; CAL PDZ FP-1: -4; CAL PDZ FP-2: -1; SR-BI DiI-HDL act: 21

What do the screens show for `CC(Cc1ccco1)NC(=O)c1ccc(C(F)(F)F)cc1` (configuration not stated)?
ATG4B inhibitor: 2; CAL PDZ FP-2: -2

How did O=C(N/N=C/c1ccccc1Cl)c1nc2ccc([N+](=O)[O-])cc2c(=O)[nH]1 do in these assays?
SR-BI DiI inh: 14; ATG4B inhibitor: 41*; CAL PDZ FP-1: -5; CAL PDZ FP-2: -3; SR-BI DiI-HDL act: -14; ATG4B conf: 66*; PLA2 ctr: 43

How did O=C(NC12CC3CC(CC(C3)C1)C2)c1ccc([N+](=O)[O-])o1 do in these assays?
SR-BI DiI inh: -13; ATG4B inhibitor: -1; CAL PDZ FP-1: -2; CAL PDZ FP-2: 0; SR-BI DiI-HDL act: 13

What do the screens show for `Cc1cccc(C(=O)Nc2scc(CC(C)C)c2C(=O)O)c1`?
SR-BI DiI inh: -25; ATG4B inhibitor: 73*; CAL PDZ FP-2: 0; SR-BI DiI-HDL act: 25; PLA2 ctr: 68*

Results for CSc1nc2cc(Oc3cccc(Cl)c3Cl)c(Cl)cc2[nH]1 ?
SR-BI DiI inh: 18; ATG4B inhibitor: 65*; CAL PDZ FP-1: -4; CAL PDZ FP-2: -1; SR-BI DiI-HDL act: -18; PLA2 ctr: 77*

What do the screens show for `Cc1cccc(Cc2cnc(N3C(=N)SC(c4ccccc4)C3=O)s2)c1` (configuration not stated)?
SR-BI DiI inh: 0; ATG4B inhibitor: 50*; CAL PDZ FP-1: -8; CAL PDZ FP-2: -7; SR-BI DiI-HDL act: 0; PLA2 ctr: 43

How did S=C(NCc1ccccc1)NC1CCSc2ccccc21 (configuration not stated) do in these assays?
SR-BI DiI inh: -11; ATG4B inhibitor: 64*; CAL PDZ FP-1: -7; CAL PDZ FP-2: 0; SR-BI DiI-HDL act: 11; PLA2 ctr: 69*

What do the screens show for `Cc1cccc(NC(=O)NNC(=O)c2ccc3ccccc3c2O)c1`?
SR-BI DiI inh: 24; ATG4B inhibitor: -13; CAL PDZ FP-1: -2; CAL PDZ FP-2: -2; SR-BI DiI-HDL act: -24

What do the screens show for `CCOc1ccc(OCC)c(NC(=O)CN2CCC(NC(=O)c3cccc(F)c3)CC2)c1`?
SR-BI DiI inh: 48; ATG4B inhibitor: 79*; CAL PDZ FP-1: 5; CAL PDZ FP-2: -1; SR-BI DiI-HDL act: -48; PLA2 ctr: 76*

How did CCOc1ccccc1C(=O)NCC(=O)OCCOc1cccc(Cl)c1 do in these assays?
SR-BI DiI inh: -4; ATG4B inhibitor: 1; CAL PDZ FP-1: -2; CAL PDZ FP-2: -2; SR-BI DiI-HDL act: 4

How did O=C(NNC(=O)c1nn(-c2ccc(F)cc2)ccc1=O)c1ccccc1Cl do in these assays?
SR-BI DiI inh: -4; ATG4B inhibitor: 42*; CAL PDZ FP-2: 0; SR-BI DiI-HDL act: 4; PLA2 ctr: -21

What do the screens show for `CCOC(=O)N1CCN(C(=O)Cn2nc(C)n3nc(-c4ccc(OC)cc4)cc3c2=O)CC1`?
SR-BI DiI inh: 34; ATG4B inhibitor: 18; CAL PDZ FP-1: 1; CAL PDZ FP-2: -2; SR-BI DiI-HDL act: -34

Results for N#Cc1cnn(-c2nc(SCc3ccccc3)nc3sc4c(c23)CCCC4)c1N ?
ATG4B inhibitor: 43*; CAL PDZ FP-1: -1; CAL PDZ FP-2: 0; PLA2 ctr: 59*

Results for Cc1nc(N2CCN(C(=O)c3ccco3)CC2)c2c3c(sc2n1)CCC3 ?
SR-BI DiI inh: 69; ATG4B inhibitor: 67*; CAL PDZ FP-1: 0; CAL PDZ FP-2: -3; SR-BI DiI-HDL act: -69; PLA2 ctr: 71*

How did Cc1cc(NC(=O)COC(=O)C2=NN(c3ccccc3)C(=O)CC2)c([N+](=O)[O-])cc1C do in these assays?
SR-BI DiI inh: -12; ATG4B inhibitor: -6; CAL PDZ FP-2: 0; SR-BI DiI-HDL act: 12

Results for CCCCOC(=O)CSc1nc(N)c(C#N)c(-c2ccc(OCC)cc2)c1C#N ?
SR-BI DiI inh: -15; ATG4B inhibitor: -5; CAL PDZ FP-1: -1; CAL PDZ FP-2: 0; SR-BI DiI-HDL act: 15

What do the screens show for `O=C(C=P(c1ccccc1)(c1ccccc1)c1ccccc1)c1ccccc1-c1ccccc1C(=O)C=P(c1ccccc1)(c1ccccc1)c1ccccc1`?
SR-BI DiI inh: -13; ATG4B inhibitor: 28; CAL PDZ FP-1: -6; CAL PDZ FP-2: 1; SR-BI DiI-HDL act: 13

How did Cc1c(C(=O)N2CCc3ccccc3C2)sc2nc(-c3ccccc3)cn12 do in these assays?
SR-BI DiI inh: 7; ATG4B inhibitor: 45*; CAL PDZ FP-1: 6; CAL PDZ FP-2: -4; SR-BI DiI-HDL act: -7; PLA2 ctr: 53*

What do the screens show for `O=C(NCc1cccc(F)c1)c1ccc(N2C(=O)Cn3c(cc4sccc43)C2=O)cc1`?
SR-BI DiI inh: -5; ATG4B inhibitor: 41*; CAL PDZ FP-1: -5; CAL PDZ FP-2: -1; SR-BI DiI-HDL act: 5; PLA2 ctr: 34

Results for CCc1c(C)sc2nc(C(C)C)nc(SCC(=O)N3CCc4ccccc4C3)c12 ?
ATG4B inhibitor: 46*; PLA2 ctr: 50*

How did CC(C)C(Cl)=NOC(=O)Nc1ccc(S(N)(=O)=O)cc1 do in these assays?
SR-BI DiI inh: -29; ATG4B inhibitor: 3; CAL PDZ FP-1: -7; CAL PDZ FP-2: 0; SR-BI DiI-HDL act: 29

How did FC(F)Oc1ccc(NC(=S)NC2CCSc3ccccc32)cc1 (configuration not stated) do in these assays?
SR-BI DiI inh: 34; ATG4B inhibitor: 59*; CAL PDZ FP-1: -4; CAL PDZ FP-2: -3; SR-BI DiI-HDL act: -34; PLA2 ctr: 57*

What do the screens show for `COc1ccc(C(=O)CSc2nnc(CNC(=O)c3ccc(OC)c(OC)c3)n2C)cc1`?
SR-BI DiI inh: -3; ATG4B inhibitor: -5; CAL PDZ FP-1: 1; CAL PDZ FP-2: 0; SR-BI DiI-HDL act: 3

High-throughput results from PubChem BioAssay.
